Measurements: ChEMBL document CHEMBL4706642, “Discovery of a Potent Dual Inhibitor of Acetylcholinesterase and Butyrylcholinesterase with Antioxidant Activity that Alleviates Alzheimer-like Pathology in Old APP/PS1 Mice” (J Med Chem, 2021)
Active and inactive are the calls of the source. The rule behind the calls is not given here.

What was measured:
[1] = system: Mus musculus; experiment: Antialzheimer activity in 11 months old APP/PS1 double mutant-transgenic mouse model assessed as amyloid beta40 levels in hippocampus at 2 mg/kg, ip administered thrice a week for 4 weeks by ELISA (reference value: 8.65 +/- 0.44 pg/ml); assay type: functional
Method in brief: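 Male APP/PS1 mice received 2 mg/kg i.p. in saline (or vehicle), three times weekly for 4 weeks. After the behavioral tests, hippocampus was collected and Aβ40 and Aβ42 were measured with a specific ELISA kit. Mean ± SEM, n = 7 mice per group; one-way ANOVA with Bonferroni post hoc.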

[2] = target: Cholinesterase (Homo sapiens, UniProt P06276); experiment: Inhibition of human serum BChE using butyrylthiocholineiodide as substrate preincubated for 20 mins followed by substrate addition by Ellman's method relative to parent compound; assay type: cell-free
[3] = target: T1, Acetylcholinesterase (Homo sapiens, UniProt P22303); experiment: Inhibition of recombinant human AChE using acetylthiocholineiodide as substrate preincubated for 20 mins followed by substrate addition by Ellman's method relative to parent compound
[4] = system: Mus musculus; experiment: Cognitive enhancing effect in 11 months old APP/PS1 double mutant-transgenic mouse model assessed as increase in preference index for object at 2 mg/kg, ip administered thrice a week for 4 weeks by novel object recognition test; assay type: functional, organism-based
Method in brief: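 Male APP/PS1 mice received 2 mg/kg i.p. in saline (or vehicle), three times per week for 4 weeks. Preference index = time exploring the relocated or novel object divided by total time exploring both objects. Mean ± SEM, n = 7 per group; one-way ANOVA with Bonferroni post hoc.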

[5] = target: T1, Acetylcholinesterase; experiment: Mixed-type inhibition of recombinant human AChE using varying concentration of acetylthiocholine iodide as substrate at 0.17 to 1.36 nM by Lineweaver-burk plot analysis
Method in brief: (§1)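 Kinetics on human recombinant AChE with acetylthiocholine at 0.113–0.566 mM and inhibitor at 0.17–1.36 nM. Lineweaver–Burk plots were fitted by weighted least squares. Ki was taken as the negative x-intercept of a replot of slopes vs [I]. K'i came from a plot of apparent 1/vmax vs [I]. Two independent experiments, each in triplicate.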

[6] = target: Acetylcholinesterase (Electrophorus electricus, UniProt O42275); experiment: Displacement of propidium iodide from PAS-region of electric eel AChE assessed as dissociation constant by spectrofluorimetric analysis
Method in brief: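 Back-titration fluorescence assay using electric eel AChE (type VI-S). Inhibitor was added in successive aliquots from a MeOH stock. Emission was read at 602 nm with excitation at 535 nm, after subtracting blanks. […] Three independent experiments.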

[7] = target: T1, Acetylcholinesterase; experiment: Mixed-type inhibition of recombinant human AChE assessed as dissociation constant for protein-substrate-compound complex using acetylthiocholine iodide as substrate by Cornish-Bowden plot analysis; method in brief: as §1

T1 sequence (P22303 whole entry): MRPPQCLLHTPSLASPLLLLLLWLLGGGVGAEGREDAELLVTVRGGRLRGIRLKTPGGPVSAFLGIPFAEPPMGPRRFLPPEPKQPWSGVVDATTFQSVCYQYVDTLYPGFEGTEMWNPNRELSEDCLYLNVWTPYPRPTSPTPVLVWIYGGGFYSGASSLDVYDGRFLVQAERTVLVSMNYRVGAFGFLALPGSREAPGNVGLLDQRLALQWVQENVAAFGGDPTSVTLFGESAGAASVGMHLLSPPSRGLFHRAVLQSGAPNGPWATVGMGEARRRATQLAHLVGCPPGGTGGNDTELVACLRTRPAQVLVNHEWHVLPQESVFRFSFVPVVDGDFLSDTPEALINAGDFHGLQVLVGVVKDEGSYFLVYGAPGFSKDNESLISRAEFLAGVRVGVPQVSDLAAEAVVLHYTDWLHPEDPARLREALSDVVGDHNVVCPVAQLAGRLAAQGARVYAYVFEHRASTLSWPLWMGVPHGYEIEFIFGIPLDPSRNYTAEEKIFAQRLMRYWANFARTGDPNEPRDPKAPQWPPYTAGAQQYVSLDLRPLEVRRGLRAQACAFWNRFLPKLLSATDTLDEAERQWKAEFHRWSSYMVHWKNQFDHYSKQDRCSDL
Cholinesterase, sequence (P06276 whole entry): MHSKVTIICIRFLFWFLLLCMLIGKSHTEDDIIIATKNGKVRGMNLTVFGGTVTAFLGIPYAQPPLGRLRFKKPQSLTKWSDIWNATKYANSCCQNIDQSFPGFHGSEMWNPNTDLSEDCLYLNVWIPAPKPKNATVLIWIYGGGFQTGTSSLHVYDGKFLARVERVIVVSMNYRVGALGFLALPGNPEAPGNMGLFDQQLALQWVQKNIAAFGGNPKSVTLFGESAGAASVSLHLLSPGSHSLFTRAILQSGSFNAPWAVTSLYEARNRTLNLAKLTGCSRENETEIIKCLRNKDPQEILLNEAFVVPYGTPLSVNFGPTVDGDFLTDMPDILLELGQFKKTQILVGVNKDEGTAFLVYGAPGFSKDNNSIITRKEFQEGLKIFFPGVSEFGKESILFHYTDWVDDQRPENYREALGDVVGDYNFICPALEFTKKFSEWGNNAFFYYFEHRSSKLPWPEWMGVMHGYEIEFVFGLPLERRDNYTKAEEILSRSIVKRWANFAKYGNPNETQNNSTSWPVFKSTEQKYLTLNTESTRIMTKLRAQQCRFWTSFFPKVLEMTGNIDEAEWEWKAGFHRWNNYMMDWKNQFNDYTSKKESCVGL
Acetylcholinesterase (Electrophorus electricus, UniProt O42275), sequence (O42275 whole entry): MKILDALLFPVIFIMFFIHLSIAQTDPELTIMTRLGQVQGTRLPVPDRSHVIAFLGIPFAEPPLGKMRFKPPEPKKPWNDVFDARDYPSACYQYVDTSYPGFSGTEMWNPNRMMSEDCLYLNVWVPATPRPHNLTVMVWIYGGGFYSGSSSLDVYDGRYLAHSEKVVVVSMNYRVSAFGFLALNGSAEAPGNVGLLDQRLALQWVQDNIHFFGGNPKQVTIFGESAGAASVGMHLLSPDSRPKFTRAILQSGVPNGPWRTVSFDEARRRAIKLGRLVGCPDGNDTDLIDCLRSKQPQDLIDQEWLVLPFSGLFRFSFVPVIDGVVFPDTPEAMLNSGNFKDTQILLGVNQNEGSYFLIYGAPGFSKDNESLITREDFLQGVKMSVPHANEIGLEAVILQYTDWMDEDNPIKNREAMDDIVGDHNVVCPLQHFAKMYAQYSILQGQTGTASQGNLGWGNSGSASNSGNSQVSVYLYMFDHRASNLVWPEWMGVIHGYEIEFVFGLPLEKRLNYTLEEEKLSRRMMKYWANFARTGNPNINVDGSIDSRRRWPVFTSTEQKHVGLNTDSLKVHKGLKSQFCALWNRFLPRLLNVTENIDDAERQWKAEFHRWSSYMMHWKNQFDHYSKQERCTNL

Structure (SMILES)	Activity [1] [pg/mL]	fold change (FC) [2]	fold change (FC) [3]	Activity [4]	Kd [5] [nM]	inhibition ([5]; dose 0.17-1.36 nM)	Kd [6] [nM]	Ki [7] [nM]
COc1cc(CNC(=O)Cc2cn(CCCCC3=CC4Cc5nc6cc(Cl)ccc6c(N)c5C(C3)C4)nn2)ccc1O (stereo not drawn)	18.4	25	25	Active	–	–	–	–
COc1cc(CNC(=O)CCCCCCNc2c3c(nc4cc(Cl)ccc24)CC2C=C(C)CC3C2)ccc1O (stereo not drawn)	–	–	–	–	0.94	Active	3.59	0.94
